Tests used:
[1] = test system: Staphylococcus epidermidis; test: Bactericidal activity against Staphylococcus epidermidis ATCC 12228; type: functional; details: read-out: MBC99.9
Procedure, shortened: (§1)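 Wells from the 24 h, 37 °C MHB microdilution plates (bacteria at a final (0.5−1) × 10^5 CFU/mL; peptide diluted in 0.2% BSA) were plated on agar and incubated overnight. MBC is the lowest concentration killing >99.9% of cells. Each test was reproduced at least 3 times.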

[2] = test system: Escherichia coli; test: Antibacterial activity against Escherichia coli ATCC 25922 after 18 hrs in presence of NaCl by broth dilution method; type: functional; details: ATCC 25922, 18 h
[3] = test system: Candida albicans; test: Fungicidal activity against Candida albicans cgmcc 2.2086 after 96 hrs; type: functional; details: cgmcc 2.2086, 96 h, read-out: MFC99.9
Procedure, shortened: (§2)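 After the 48 h, 28 °C broth microdilution in MOPS-buffered RPMI 1640 (inoculum (0.5−1) × 10^3 CFU/mL), 50 μL from each well was plated on YM agar for a further 48 h at 28 °C. MFC is the lowest concentration killing at least 99.9% of cells. Triplicate, three biological replicates.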

[4] = test system: Staphylococcus aureus; test: Bactericidal activity against methicillin-resistant Staphylococcus aureus ATCC 4330; type: functional; details: read-out: MBC99.9
Procedure, shortened: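 Bacteria at (0.5−1) × 10^5 CFU/mL in MHB were exposed to serially diluted peptide (0.2% BSA) for 24 h at 37 °C, then 50 μL aliquots were plated on agar overnight. MBC is the lowest concentration killing >99.9% of cells. At least 3 repeats.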

[5] = test system: Candida albicans; test: Fungicidal activity against Candida albicans SP3903 after 96 hrs; type: functional; details: SP3903, 96 h, read-out: MFC99.9; procedure, shortened: as §2
[6] = test system: Candida albicans; test: Fungicidal activity against fluconazole-resistant Candida albicans 56452 after 96 hrs; type: functional; details: Candida albicans, 56452, 96 h; read-out: MFC99.9; procedure, shortened: as §2
[7] = test system: Escherichia coli; test: Antibacterial activity against Escherichia coli ATCC 25922 after 18 hrs in presence of NH4Cl by broth dilution method; type: functional; details: ATCC 25922, 18 h
[8] = test system: Escherichia coli; test: Antibacterial activity against Escherichia coli ATCC 25922 after 24 hrs; type: functional; details: ATCC 25922, 24 h
Procedure, shortened: (§3)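 Broth microdilution. Mid-log bacteria in MHB at a final (0.5−1) × 10^5 CFU/mL were mixed with equal volumes of peptide serially diluted in 0.2% BSA. Plates were incubated 24 h at 37 °C and read at A492. MIC is the lowest concentration inhibiting 95% of growth. Each test was repeated at least 3 times.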

[9] = test system: Escherichia coli; test: Antibacterial activity against Escherichia coli ATCC 25922 after 18 hrs in presence of KCl by broth dilution method; type: functional; details: ATCC 25922, 18 h
[10] = test system: Escherichia coli; test: Bactericidal activity against Escherichia coli ATCC 25922; type: functional; details: read-out: MBC99.9; procedure, shortened: as §1
[11] = test system: Candida albicans; test: Antifungal activity against Candida albicans isolated from alveolar fluid after 48 hrs by broth microdilution method; type: functional
Procedure, shortened: (§4)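 Modified CLSI M27-A2 broth microdilution. Yeast at (0.5−1) × 10^3 CFU/mL in MOPS-buffered RPMI 1640 was mixed 1:1 with peptide serially diluted in 0.2% BSA and incubated 48 h at 28 °C. Absorbance was read at 492 nm; MIC is the lowest concentration inhibiting 95% of growth. Triplicate, three biological replicates.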

[12] = test system: Candida albicans; test: Antifungal activity against Candida albicans cgmcc 2.2086 in presence of KCl by broth dilution method; type: functional
[13] = test system: Escherichia coli; test: Bactericidal activity against Escherichia coli 1005; type: functional; details: read-out: MBC99.9; procedure, shortened: as §1
[14] = test system: Escherichia coli; test: Antibacterial activity against Escherichia coli ATCC 25922 after 18 hrs in presence of CaCl2 by broth dilution method; type: functional; details: ATCC 25922, 18 h
[15] = test system: Candida albicans; test: Fungicidal activity against Candida albicans isolated from alveolar fluid after 96 hrs; type: functional; details: read-out: MFC99.9; procedure, shortened: as §2
[16] = test system: HEK-293T; test: Cytotoxicity against HEK293T cells assessed as decrease in cell viability at 64 uM after 24 hrs by MTT assay relative to control; type: cell-based; details: human
Procedure, shortened: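 MTT viability assay. RAW264.7 or HEK293T cells at (1.0−2.0) × 10^5 per well were exposed to a peptide concentration series for 24 h at 37 °C in 5% CO2. MTT was then added at 0.5 mg/mL final for 4 h; formazan was dissolved in DMSO and read at 570 nm. Results average three independent trials.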

[17] = test system: Candida albicans; test: Antifungal activity against fluconazole-resistant Candida albicans 56452 after 48 hrs by broth microdilution method; type: functional; details: Candida albicans, 56452, 48 h; procedure, shortened: as §4
[18] = test system: Candida albicans; test: Fungicidal activity against Candida albicans SP3931 after 96 hrs; type: functional; details: SP3931, 96 h, read-out: MFC99.9; procedure, shortened: as §2
[19] = test system: Candida albicans; test: Antifungal activity against Candida albicans cgmcc 2.2086 in presence of NaCl by broth dilution method; type: functional
[20] = Antibacterial activity against Salmonella pullorum ATCC 7913 after 24 hrs; type: functional, Salmonella enterica subsp. enterica serovar Pullorum; details: Salmonella enterica, ATCC 7913, 24 h; procedure, shortened: as §3
[21] = test system: Escherichia coli; test: Antibacterial activity against Escherichia coli 1005 after 24 hrs; type: functional; details: Escherichia coli, 1005, 24 h; procedure, shortened: as §3
[22] = test system: Staphylococcus aureus; test: Antibacterial activity against Staphylococcus aureus ATCC 25923 after 24 hrs; type: functional; details: ATCC 25923, 24 h
Procedure, shortened: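 Modified NCCLS broth microdilution. Mid-log bacteria at (0.5−1) × 10^5 CFU/mL in MHB were mixed 1:1 with peptide serially diluted in 0.2% BSA and incubated 24 h at 37 °C. Absorbance was read at 492 nm; MIC is the lowest concentration inhibiting 95% of growth. At least 3 repeats.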

[23] = test system: Candida tropicalis; test: Fungicidal activity against Candida tropicalis cgmcc 2.1975 after 96 hrs; type: functional; details: cgmcc 2.1975, 96 h, read-out: MFC99.9
Procedure, shortened: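 Wells from the 48 h, 28 °C RPMI 1640/MOPS microdilution plates were plated on YM agar and incubated a further 48 h at 28 °C. MFC is the lowest concentration killing at least 99.9% of cells. Run in triplicate with three biological replicates.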

[24] = test system: Candida albicans; test: Antifungal activity against Candida albicans cgmcc 2.2086 in presence of ZnCl2 by broth dilution method; type: functional
[25] = test system: Candida albicans; test: Fungicidal activity against fluconazole-resistant Candida albicans 56214 after 96 hrs; type: functional; details: Candida albicans, 56214, 96 h; read-out: MFC99.9; procedure, shortened: as §2
[26] = test system: Candida albicans; test: Fungicidal activity against Candida albicans SP3876 after 96 hrs; type: functional; details: SP3876, 96 h, read-out: MFC99.9; procedure, shortened: as §2
[27] = test system: Candida albicans; test: Antifungal activity against fluconazole-resistant Candida albicans 17546 after 48 hrs by broth microdilution method; type: functional; details: Candida albicans, 17546, 48 h; procedure, shortened: as §4
[28] = test system: Erythrocyte; test: Hemolytic activity in human RBC after 1 hr; type: ADME, cell-based
Procedure, shortened: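 Fresh human erythrocytes, diluted 10-fold in PBS pH 7.4, were mixed with equal volumes of peptide and held 1 h at 37 °C. After centrifugation at 1000g, supernatant hemoglobin was read at 576 nm. PBS set 0% and 0.1% Triton X-100 set 100% lysis. MHC is the concentration causing 10% hemolysis. At least three experiments were run, each in technical triplicate.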

[29] = test system: Candida albicans; test: Antifungal activity against Candida albicans SP3931 after 48 hrs by broth microdilution method; type: functional; details: SP3931, 48 h; procedure, shortened: as §4
[30] = test system: Staphylococcus aureus; test: Bactericidal activity against Staphylococcus aureus ATCC 25923; type: functional; details: read-out: MBC99.9; procedure, shortened: as §1

Row | Substance | MBC [1] [µM] | MIC [2] [µM] | MFC [3] [µM] | MBC [4] [µM] | MFC [5] [µM] | MFC [6] [µM] | MIC [7] [µM] | MIC95 [8] [µM] | MIC [9] [µM] | MBC [10] [µM] | MIC95 [11] [µM] | MIC [12] [µM] | MBC [13] [µM] | MIC [14] [µM] | MFC [15] [µM] | Activity [16] | MIC95 [17] [µM] | MFC [18] [µM] | MIC [19] [µM] | MIC95 [20] [µM] | further results
1 | H-WWRRWRRWW-NH2 | 8 | 8 | 16 | 4 | 4 | 8 | 8 | 8 | 8 | 32 | 8 | 16 | 8 | 32 | 16 | Toxic | 8 | 32 | 16 | 8 | MIC95 [21]: 4 µM; MIC95 [22]: 4 µM; MFC [23]: 8 µM; MIC [24]: 8 µM; MFC [25]: 8 µM; MFC [26]: 4 µM; MIC95 [27]: 2 µM; HC10 [28]: > 128 µM; MIC95 [29]: 16 µM; MBC [30]: 8 µM
2 | H-RWWRRWRRWWR-NH2 | 8 | 16 | 8 | 8 | 2 | 8 | 16 | 16 | 16 | 16 | 4 | 8 | 8 | 32 | 8 | Toxic | 8 | 16 | 16 | 4 | MIC95 [21]: 8 µM; MIC95 [22]: 8 µM; MFC [23]: 4 µM; MIC [24]: 4 µM; MFC [25]: 8 µM; MFC [26]: 2 µM; MIC95 [27]: 4 µM; HC10 [28]: > 128 µM; MIC95 [29]: 8 µM; MBC [30]: 16 µM
